Test results taken from ChEMBL document CHEMBL5214999, “Identification and Optimization of a Ligand-Efficient Benzoazepinone Bromodomain and Extra Terminal (BET) Family Acetyl-Lysine Mimetic into the Oral Candidate Quality Molecule I-BET432” (J Med Chem, 2022).

Experiments:
[1] = Unbound clearance in Wistar Han rat blood at 3 mg/kg, po or 1 mg/kg, iv measured upto 24 hrs by LC-MS/MS analysis; assay type: ADME, organism-based; conditions: in vivo
Procedure, shortened: (§1)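 Male Wistar Han rats and beagle dogs were dosed iv as a 1 h infusion in DMSO with 10% (w/v) Kleptose HPB in saline (2%:98% or 5%:95% v/v). Oral doses were given in 1% (w/v) methylcellulose (400 cps) aqueous suspension. Oral values are means of n = 3 and iv values n = 1 unless otherwise noted.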

[2] = Unbound volume of distribution at steady state in Wistar Han rat at 3 mg/kg, po or 1 mg/kg, iv measured upto 24 hrs by LC-MS/MS analysis; assay type: ADME, organism-based; conditions: in vivo; procedure, shortened: as §1
[3] = Volume of distribution at steady state in Wistar Han rat at 3 mg/kg, po or 1 mg/kg, iv measured upto 24 hrs by LC-MS/MS analysis; assay type: ADME, organism-based; conditions: in vivo, read-out: Vdss; procedure, shortened: as §1
[4] = Half-life in Wistar Han rat at 3 mg/kg, po or 1 mg/kg, iv measured upto 24 hrs by LC-MS/MS analysis; assay type: ADME, organism-based; conditions: in vivo; procedure, shortened: as §1
[5] = Artificial membrane permeability of the compound; assay type: ADME; conditions: PAMPA; read-out: permeability
[6] = molecular target: Cytochrome P450 3A4 (Homo sapiens, UniProt P08684); assay: Inhibition of CYP3A4 (unknown origin); assay type: ADME
[7] = Intrinsic clearance in human hepatocytes measured after 120 mins by LC-MS/MS analysis; assay type: ADME, cell-based, Hepatocyte; conditions: 2 h
[8] = Intrinsic clearance in rat hepatocytes after 60 mins by LC-MS/MS analysis; assay type: ADME, cell-based, Hepatocyte; conditions: 1 h
[9] = Volume of distribution at steady state in Beagle dog at 1.5 mg/kg, po or 0.5 mg/kg, iv measured upto 24 hrs by LC-MS/MS analysis; assay type: ADME, organism-based, Canis lupus familiaris; conditions: in vivo, read-out: Vdss; procedure, shortened: as §1
[10] = Intrinsic clearance in dog hepatocytes incubated upto 45 mins by LC-MS/MS analysis; assay type: ADME, cell-based, Canis lupus familiaris, Hepatocyte; conditions: 0.75 h
[11] = Lipophilicity, logD of compound at pH 7.4 by Chromatography; assay type: physicochemical; conditions: buffer
[12] = molecular target: T1, Bromodomain-containing protein 4 (Homo sapiens, UniProt O60885); assay: Inhibition of BRD4 BD2 (unknown origin) measured by TR-FRET assay
[13] = Oral bioavailability in Wistar Han rat at 3 mg/kg measured upto 24 hrs by LC-MS/MS analysis; assay type: ADME, organism-based; conditions: in vivo; procedure, shortened: as §1
[14] = Unbound clearance in Beagle dog blood at 1.5 mg/kg, po or 0.5 mg/kg, iv measured upto 24 hrs by LC-MS/MS analysis; assay type: ADME, organism-based, Canis lupus familiaris; conditions: in vivo; procedure, shortened: as §1
[15] = molecular target: T2, Transcription intermediary factor 1-alpha (Homo sapiens, UniProt O15164); assay: Binding affinity to human TRIM24 bromodomain by BROMOscan method
T2 sequence (O15164 whole entry): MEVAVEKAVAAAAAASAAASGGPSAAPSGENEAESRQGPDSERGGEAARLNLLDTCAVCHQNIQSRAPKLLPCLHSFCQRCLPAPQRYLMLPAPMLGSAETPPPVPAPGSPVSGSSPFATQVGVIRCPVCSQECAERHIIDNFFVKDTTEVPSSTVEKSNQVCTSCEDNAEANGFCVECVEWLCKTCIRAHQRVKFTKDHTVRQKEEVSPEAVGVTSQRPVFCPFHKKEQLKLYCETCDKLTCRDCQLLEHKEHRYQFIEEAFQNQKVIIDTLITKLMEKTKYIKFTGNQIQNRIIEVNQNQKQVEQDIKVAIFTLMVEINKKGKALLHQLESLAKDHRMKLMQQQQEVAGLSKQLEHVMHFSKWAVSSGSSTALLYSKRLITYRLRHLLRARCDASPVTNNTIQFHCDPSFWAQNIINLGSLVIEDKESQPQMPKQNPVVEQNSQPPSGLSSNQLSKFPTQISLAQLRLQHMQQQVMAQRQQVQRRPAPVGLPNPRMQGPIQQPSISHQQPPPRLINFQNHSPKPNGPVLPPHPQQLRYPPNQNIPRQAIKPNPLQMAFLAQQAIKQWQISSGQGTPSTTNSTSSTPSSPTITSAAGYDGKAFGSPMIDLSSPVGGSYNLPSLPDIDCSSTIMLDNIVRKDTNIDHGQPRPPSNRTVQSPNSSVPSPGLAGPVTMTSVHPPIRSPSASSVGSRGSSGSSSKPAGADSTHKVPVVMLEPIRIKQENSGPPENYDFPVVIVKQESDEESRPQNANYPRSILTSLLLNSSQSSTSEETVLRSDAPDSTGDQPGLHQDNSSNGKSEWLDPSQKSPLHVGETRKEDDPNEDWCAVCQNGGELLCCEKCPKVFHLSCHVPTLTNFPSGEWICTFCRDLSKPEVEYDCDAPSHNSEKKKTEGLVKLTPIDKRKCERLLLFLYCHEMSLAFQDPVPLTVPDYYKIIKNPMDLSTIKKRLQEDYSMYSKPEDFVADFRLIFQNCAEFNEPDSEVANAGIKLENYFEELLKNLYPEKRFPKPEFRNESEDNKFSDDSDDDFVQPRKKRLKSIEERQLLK

[16] = Clearance in Beagle dog blood at 1.5 mg/kg, po or 0.5 mg/kg, iv measured upto 24 hrs by LC-MS/MS analysis; assay type: ADME, organism-based, Canis lupus familiaris; conditions: whole blood; procedure, shortened: as §1
[17] = Half-life in Beagle dog at 1.5 mg/kg, po or 0.5 mg/kg, iv measured upto 24 hrs by LC-MS/MS analysis; assay type: ADME, organism-based, Canis lupus familiaris; conditions: in vivo; procedure, shortened: as §1
[18] = Solubility of the compound at pH 6.5 in fast state simulated intestinal fluid incubated for 16 hrs by HPLC analysis; assay type: physicochemical; conditions: fasted state simulated intestinal fluid
[19] = Stability of compound in simulated gastric fluid assessed as half-life at pH 6 to 10 in presence of hydrogen peroxide; assay type: ADME
Procedure, shortened: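 The compound was held at 40 °C in pH 10 medium, pH 6 medium and simulated gastric fluid, each with and without hydrogen peroxide as oxidant, and degradation was monitored.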

[20] = Unbound volume of distribution at steady state in Beagle dog at 1.5 mg/kg, po or 0.5 mg/kg, iv measured upto 24 hrs by LC-MS/MS analysis; assay type: ADME, organism-based, Canis lupus familiaris; conditions: in vivo; procedure, shortened: as §1
[21] = Unbound fraction in Beagle dog at 1.5 mg/kg, po or 0.5 mg/kg, iv measured upto 24 hrs by LC-MS/MS analysis; assay type: ADME, organism-based, Canis lupus familiaris; conditions: in vivo
[22] = molecular target: Voltage-gated inwardly rectifying potassium channel KCNH2 (Homo sapiens, UniProt Q12809); assay: Inhibition of hERG; assay type: toxicity
[23] = Unbound fraction in Wistar Han rat at 3 mg/kg, po or 1 mg/kg, iv measured upto 24 hrs by LC-MS/MS analysis; assay type: ADME, organism-based; conditions: in vivo
[24] = Clearance in Wistar Han rat blood at 3 mg/kg, po or 1 mg/kg, iv measured upto 24 hrs by LC-MS/MS analysis; assay type: ADME, organism-based; conditions: whole blood; procedure, shortened: as §1
[25] = Oral bioavailability in Beagle dog at 1.5 mg/kg measured upto 24 hrs by LC-MS/MS analysis; assay type: ADME, organism-based, Canis lupus familiaris; conditions: in vivo; procedure, shortened: as §1
[26] = molecular target: T1, Bromodomain-containing protein 4; assay: Inhibition of BRD4 BD1 (unknown origin) measured by TR-FRET assay
[27] = molecular target: C-C motif chemokine 2 (Homo sapiens, UniProt P13500); assay: Inhibition of MCP-1 in LPS-stimulated human whole blood incubate for 24 hrs by immuno assay; assay type: tissue-based
C-C motif chemokine 2, sequence (P13500 whole entry): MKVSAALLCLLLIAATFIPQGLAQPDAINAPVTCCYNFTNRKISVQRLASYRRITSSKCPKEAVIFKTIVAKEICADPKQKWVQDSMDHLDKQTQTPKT

Cytochrome P450 3A4, sequence (P08684 whole entry): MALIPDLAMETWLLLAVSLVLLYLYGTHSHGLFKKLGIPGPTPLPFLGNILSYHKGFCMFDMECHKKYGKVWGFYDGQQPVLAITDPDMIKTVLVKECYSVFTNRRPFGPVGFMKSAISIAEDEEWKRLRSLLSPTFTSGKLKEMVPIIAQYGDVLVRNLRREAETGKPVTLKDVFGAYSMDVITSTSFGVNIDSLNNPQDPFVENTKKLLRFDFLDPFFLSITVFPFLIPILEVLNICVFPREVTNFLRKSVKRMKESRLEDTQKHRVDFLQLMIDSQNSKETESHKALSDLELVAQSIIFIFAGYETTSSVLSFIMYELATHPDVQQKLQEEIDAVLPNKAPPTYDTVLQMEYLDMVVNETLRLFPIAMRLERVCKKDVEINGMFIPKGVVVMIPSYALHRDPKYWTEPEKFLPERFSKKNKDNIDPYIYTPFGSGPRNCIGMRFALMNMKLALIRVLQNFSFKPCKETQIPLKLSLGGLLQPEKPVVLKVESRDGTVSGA
Voltage-gated inwardly rectifying potassium channel KCNH2, sequence (Q12809 whole entry): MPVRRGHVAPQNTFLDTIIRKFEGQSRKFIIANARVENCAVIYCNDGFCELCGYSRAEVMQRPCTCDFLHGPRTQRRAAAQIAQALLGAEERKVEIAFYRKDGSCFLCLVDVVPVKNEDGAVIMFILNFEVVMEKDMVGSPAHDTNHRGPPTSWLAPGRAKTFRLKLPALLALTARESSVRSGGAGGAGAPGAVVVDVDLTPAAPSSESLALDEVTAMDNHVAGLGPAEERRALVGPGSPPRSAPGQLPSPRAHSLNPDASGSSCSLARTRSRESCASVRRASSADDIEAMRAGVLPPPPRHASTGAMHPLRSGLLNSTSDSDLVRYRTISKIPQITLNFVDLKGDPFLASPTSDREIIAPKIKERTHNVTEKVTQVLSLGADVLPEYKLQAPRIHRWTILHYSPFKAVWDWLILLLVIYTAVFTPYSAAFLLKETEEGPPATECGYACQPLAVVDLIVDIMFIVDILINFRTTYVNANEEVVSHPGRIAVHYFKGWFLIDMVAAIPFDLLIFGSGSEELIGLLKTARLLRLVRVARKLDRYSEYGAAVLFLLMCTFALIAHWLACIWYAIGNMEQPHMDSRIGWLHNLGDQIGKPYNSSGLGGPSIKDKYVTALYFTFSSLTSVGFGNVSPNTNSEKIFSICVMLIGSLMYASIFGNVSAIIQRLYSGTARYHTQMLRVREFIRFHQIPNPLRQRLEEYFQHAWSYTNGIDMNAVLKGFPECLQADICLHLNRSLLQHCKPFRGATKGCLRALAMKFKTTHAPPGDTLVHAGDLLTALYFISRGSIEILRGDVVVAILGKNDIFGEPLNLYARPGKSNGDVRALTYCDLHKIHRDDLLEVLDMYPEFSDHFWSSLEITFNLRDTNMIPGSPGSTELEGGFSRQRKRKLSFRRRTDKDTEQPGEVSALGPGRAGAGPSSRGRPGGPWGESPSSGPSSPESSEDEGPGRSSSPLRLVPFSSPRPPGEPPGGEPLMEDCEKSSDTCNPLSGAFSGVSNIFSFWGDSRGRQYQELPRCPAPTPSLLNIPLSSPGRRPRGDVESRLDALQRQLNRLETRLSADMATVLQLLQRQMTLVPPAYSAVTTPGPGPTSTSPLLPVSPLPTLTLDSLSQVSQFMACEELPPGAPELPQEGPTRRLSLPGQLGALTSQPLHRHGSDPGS

C[C@H]1C(=O)N(C)C=C(c2cnn(C)c2)c2cc([C@@H](O)CO)ccc21
CL free [1]: 38 mL/min/kg | Vduss [2]: 1.9 L/kg | Vd [3]: 1.3 L/kg | half-life [4]: 0.74 h | Papp [5]: 3.1 ×10⁻⁶ cm/s | IC50 [6]: > 39800 nM | CLH [7]: < 0.45 mL/min/g | CLH [8]: < 0.8 mL/min/g | Vd [9]: 2.7 L/kg | CLH [10]: < 0.65 mL/min/g | chromatographic logD [11]: 1.3 | IC50 [12]: 63.1 nM | bioavailability [13]: 67% | CL free [14]: 60 mL/min/kg | Kd [15]: 1260 nM | clearance [16]: 28 mL/min/kg | half-life [17]: 1.4 h | solubility at 16 h [18]: > 1000 µg/mL | half-life [19]: > 1000 h | Vduss [20]: 5.7 L/kg | Fu [21]: 0.47 | IC50 [22]: > 50100 nM | Fu [23]: 0.68 | clearance [24]: 26 mL/min/kg | bioavailability [25]: 79% | IC50 [26]: 31.6 nM | IC50 [27]: 39.8 nM
